Here are results for 31 compounds from ChEMBL document CHEMBL3763127, “Design, synthesis and biological evaluation of novel asperphenamate derivatives” (Eur J Med Chem, 2016).

For orientation: IC50 means the midpoint of a concentration-inhibition curve. Read a low IC50 as higher potency.

Common to all, as to assay type: functional, cell-based
The subject of one assay is MCF7. Briefly: Cytotoxicity against human MCF7 cells after 3 days by MTT assay. The settings on record: MCF7, 72 h. An outline of the steps:
(§1)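 MCF-7, HeLa and BEL-7402 cells were grown in RPMI 1640 with 10% heat-inactivated FBS, 1 mM glutamine and penicillin/streptomycin at 37 °C under 5% CO2. They were exposed to compound for 3 days, then read by MTT at 570 nm. Viability was taken as treated/control absorbance, and IC50 was derived from it. Values are mean SD of three independent experiments.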

A further assay deals with HeLa. Kind of assay: Cytotoxicity against human HeLa cells after 3 days by MTT assay. The following applies: 72 h. The gist of the method: as §1
In general terms: Tetrazolium assays rely on reduction of a dye to a coloured formazan, in cell work by metabolically active cells.

Assay [1] in a line: Cytotoxicity against human Bel7402 cells after 3 days by MTT assay. The following applies: Bel-7402, 72 h. An outline of the steps: as §1

With `O=C(N[C@H](COC(=O)[C@@H](Cc1ccccc1)NC(=O)c1cccs1)Cc1ccccc1)c1ccccc1`, the IC50 (in the assay with MCF7; in the assay with HeLa; in assay [1]) was over 100 µM each time.

With `O=C(N[C@@H](COC(=O)[C@@H](Cc1ccccc1)NC(=O)c1cccs1)Cc1ccccc1)c1ccccc1`, the IC50 (in the assay with MCF7; in the assay on HeLa; in assay [1]) was over 100 µM in each case.

On to `O=C(N[C@@H](COC(=O)[C@H](Cc1ccccc1)NC(=O)n1cncn1)Cc1ccccc1)c1ccccc1` (single isomer, unassigned), for which the IC50 (in the assay with MCF7; in the assay on HeLa; in assay [1]) was over 100 µM throughout.

Take `O=C(N[C@H](COC(=O)[C@@H](Cc1ccccc1)NC(=O)c1cccnc1)Cc1ccccc1)c1ccccc1` (single isomer, unassigned): the IC50 with MCF7 stood at 16.7 µM; with HeLa it was 24.9 µM; in assay [1], 16.6 µM.

With `Cc1ccc(S(=O)(=O)N[C@@H](Cc2ccccc2)C(=O)OC[C@@H](Cc2ccccc2)NC(=O)c2ccccc2)cc1`, the values for the IC50 (with MCF7; with HeLa; in assay [1]) were 28.6 µM, 41.9 µM and 54.3 µM, respectively.

As to `O=C(N[C@H](COC(=O)[C@@H](Cc1ccccc1)NC(=O)n1cncn1)Cc1ccccc1)c1ccccc1` (single isomer, unassigned), the IC50 with MCF7 is 67.5 µM; in the assay with HeLa, 78.9 µM; in assay [1] it was 82.1 µM.

For the compound `O=C(N[C@H](COC(=O)[C@H](Cc1ccccc1)NC(=O)c1cccs1)Cc1ccccc1)c1ccccc1`, the concentration for half-maximal inhibition (IC50) (in the assay with MCF7; in the assay on HeLa; in assay [1]) was over 100 µM throughout.

For the compound `CS(=O)(=O)N[C@@H](Cc1ccccc1)C(=O)OC[C@H](Cc1ccccc1)NC(=O)c1ccccc1`, the values for the IC50 (with MCF7; in the assay with HeLa; in assay [1]) were 76.3 µM, 93.9 µM and 70.4 µM, respectively.

For `O=C(N[C@@H](COC(=O)[C@H](Cc1ccccc1)NC(=O)n1ccnc1)Cc1ccccc1)c1ccccc1` (single isomer, unassigned), the IC50 (in the assay with MCF7; in the assay with HeLa; in assay [1]) was over 100 µM each time.

Regarding `O=C(N[C@@H](COC(=O)[C@H](Cc1ccccc1)NC(=O)c1ccco1)Cc1ccccc1)c1ccccc1` (single isomer, unassigned), the IC50 (in the assay on MCF7; in the assay on HeLa; in assay [1]) was over 100 µM in each case.

Regarding `CS(=O)(=O)N[C@H](Cc1ccccc1)C(=O)OC[C@H](Cc1ccccc1)NC(=O)c1ccccc1`, the IC50 in the assay with MCF7 was determined as 21.9 µM; in the assay on HeLa, 22.1 µM; in assay [1], 37 µM.

For the compound `O=C(N[C@@H](COC(=O)[C@H](Cc1ccccc1)NC(=O)c1cccs1)Cc1ccccc1)c1ccccc1`, the IC50 (in the assay with MCF7; in the assay on HeLa; in assay [1]) was over 100 µM each time.

As for `O=C(N[C@@H](COC(=O)[C@@H](Cc1ccccc1)NC(=O)n1cncn1)Cc1ccccc1)c1ccccc1`, the IC50 turned out to be 89 µM with MCF7, 91.2 µM with HeLa and 95.7 µM in assay [1].

Take `CS(=O)(=O)N[C@@H](Cc1ccccc1)C(=O)OC[C@@H](Cc1ccccc1)NC(=O)c1ccccc1`: the IC50 (in the assay with MCF7; in the assay with HeLa; in assay [1]) was over 100 µM throughout.

Turning to `O=C(N[C@@H](COC(=O)[C@H](Cc1ccccc1)NC(=O)c1cccnc1)Cc1ccccc1)c1ccccc1` (single isomer, unassigned), the IC50 (in the assay on MCF7; with HeLa; in assay [1]) was over 100 µM throughout.

Take `Cc1ccc(S(=O)(=O)N[C@@H](Cc2ccccc2)C(=O)OC[C@H](Cc2ccccc2)NC(=O)c2ccccc2)cc1`: the IC50 amounted to 61.1 µM in the assay with MCF7, 37.6 µM in the assay with HeLa and 50 µM in assay [1].

On to `O=C(N[C@@H](COC(=O)[C@H](Cc1ccccc1)NC(=O)c1ccncc1)Cc1ccccc1)c1ccccc1` (single isomer, unassigned), for which the IC50 in the assay on MCF7 is 64.8 µM; in the assay on HeLa it was over 100 µM; in assay [1] it was over 100 µM.

`O=C(N[C@H](COC(=O)[C@H](Cc1ccccc1)NC(=O)n1cncn1)Cc1ccccc1)c1ccccc1`: the IC50 (in the assay with MCF7; with HeLa; in assay [1]) was over 100 µM each time.

Consider `O=C(N[C@H](COC(=O)[C@@H](Cc1ccccc1)NC(=O)n1ccnc1)Cc1ccccc1)c1ccccc1` (single isomer, unassigned), for which the IC50 with MCF7 stood at 66.2 µM; with HeLa, 72.5 µM; in assay [1], 78.4 µM.

For the compound `Cc1ccc(S(=O)(=O)N[C@H](Cc2ccccc2)C(=O)OC[C@@H](Cc2ccccc2)NC(=O)c2ccccc2)cc1`, the values for the IC50 (with MCF7; with HeLa; in assay [1]) were 36.7 µM, 31.6 µM and 22.2 µM, respectively.

For the compound `O=C(N[C@@H](COC(=O)[C@@H](Cc1ccccc1)NC(=O)c1cccnc1)Cc1ccccc1)c1ccccc1`, the IC50 (in the assay on MCF7; with HeLa; in assay [1]) was over 100 µM throughout.

On to `O=C(N[C@H](COC(=O)[C@H](Cc1ccccc1)NC(=O)c1cccnc1)Cc1ccccc1)c1ccccc1`, for which the IC50 (in the assay on MCF7; in the assay on HeLa; in assay [1]) was over 100 µM throughout.

With `O=C(N[C@@H](COC(=O)[C@@H](Cc1ccccc1)NC(=O)c1ccco1)Cc1ccccc1)c1ccccc1`, the IC50 (with MCF7; in the assay on HeLa; in assay [1]) was over 100 µM throughout.

As for `O=C(N[C@H](COC(=O)[C@H](Cc1ccccc1)NC(=O)c1ccco1)Cc1ccccc1)c1ccccc1`, the IC50 (in the assay on MCF7; with HeLa; in assay [1]) was over 100 µM each time.

Consider `O=C(N[C@H](COC(=O)[C@@H](Cc1ccccc1)NC(=O)c1ccco1)Cc1ccccc1)c1ccccc1` (single isomer, unassigned), for which the IC50 (in the assay on MCF7; in the assay on HeLa; in assay [1]) was over 100 µM each time.

Consider `O=C(N[C@H](COC(=O)[C@H](Cc1ccccc1)NC(=O)c1ccncc1)Cc1ccccc1)c1ccccc1`, for which the IC50 (with MCF7; in the assay on HeLa; in assay [1]) was over 100 µM each time.

Regarding `O=C(N[C@H](COC(=O)[C@@H](Cc1ccccc1)NC(=O)c1ccncc1)Cc1ccccc1)c1ccccc1` (single isomer, unassigned), the IC50 with MCF7 is 15.3 µM; in the assay on HeLa, 33.8 µM; in assay [1] it was 19.3 µM.

Consider `CS(=O)(=O)N[C@H](Cc1ccccc1)C(=O)OC[C@@H](Cc1ccccc1)NC(=O)c1ccccc1`, for which the IC50 in the assay with MCF7 came out at 60 µM; in the assay with HeLa, 64 µM; in assay [1] it was 52.2 µM.

On to `O=C(N[C@@H](COC(=O)[C@@H](Cc1ccccc1)NC(=O)n1ccnc1)Cc1ccccc1)c1ccccc1`, for which the IC50 in the assay on MCF7 came out at 87.2 µM; in the assay on HeLa, 79.1 µM; in assay [1], 91.1 µM.

Consider `O=C(N[C@@H](COC(=O)[C@@H](Cc1ccccc1)NC(=O)c1ccncc1)Cc1ccccc1)c1ccccc1`, for which the half-maximal inhibitory concentration (IC50) in the assay with MCF7 came to 53.6 µM; in the assay on HeLa, 89.7 µM; in assay [1], 64.7 µM.

Consider `O=C(N[C@H](COC(=O)[C@H](Cc1ccccc1)NC(=O)n1ccnc1)Cc1ccccc1)c1ccccc1`, for which the IC50 (in the assay with MCF7; with HeLa; in assay [1]) was over 100 µM each time.
